Screens from PubChem BioAssay.
In the library only some 4.5% were active in any assay of this set; here they are far more common.
UPR XBP1 act: activators of adaptive arm of unfolded protein response (XBP1); 330,000 compounds, 0.33% hits; CHO-XBP1 luciferase reporter, IRE1-XBP1 UPR activation, luminescence; percent of tunicamycin response, DMSO as zero; activation, % at 20 µM;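 active = versus positive control, 20 µM dose yields 30% or more activation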;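 note: 100% = tunicamycin at 10 µg/mL and 0% = DMSO only wells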
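Assay system: CHO-XBP1 luciferase reporter cells; Schedule: 6 h treatment, 37 °C; Detection: glow luminescence from Steady-Glo reagent; Benchmarks: high control tunicamycin 10 µg/mL final, low control DMSO vehicle only.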
CHOP inhibitor: CHOP inhibition in unfolded protein response | 220,000 compounds, 3.8% hits | inhibition, % at 10 µM | CHO-K1 CHOP-promoter luciferase, tunicamycin-induced, 15-18 h;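 active = compounds that reduced the stress-induced luciferase reporter signal by more than about 70% of percent inhibition, limit read from the data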;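 note: 0% = tunicamycin plus vehicle and 100% = wells without tunicamycin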
CHOP UPR activ: activators of apoptotic arm of unfolded protein response (CHOP) | CHO-CHOP luciferase reporter, UPR activation, luminescence; percent of tunicamycin response over DMSO baseline | 330,000 compounds, 0.34% hits | activation, % at 10 µM | AID 449763;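 active = at 10 µM dose, activation of 40% or more, normalized to positive control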;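 note: 100% = tunicamycin at 10 µg/mL and 0% = DMSO alone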
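Assay system: CHO cells with stable CHOP pathway luciferase reporter; Buffer or medium: F12 plus 10% serum; Times: 16-18 h cell attachment, then 6 h compound exposure, 37 °C; Signal: luciferase luminescence; Read-out basis: percent activation relative to tunicamycin control; Control set: tunicamycin high control, DMSO low control.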
p97 ATPase inh: inhibitors of human p97 ATPase; recombinant p97 ATPase, Kinase-Glo ATP luminescence, 3 h; inhibition, % at 8 µM; 220,000 compounds, 0.42% hits; in the data active = inhibition above about 15%;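 note: 0% = DMSO vehicle and 100% = wells lacking enzyme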
Target sequence (P55072 whole entry, looked up): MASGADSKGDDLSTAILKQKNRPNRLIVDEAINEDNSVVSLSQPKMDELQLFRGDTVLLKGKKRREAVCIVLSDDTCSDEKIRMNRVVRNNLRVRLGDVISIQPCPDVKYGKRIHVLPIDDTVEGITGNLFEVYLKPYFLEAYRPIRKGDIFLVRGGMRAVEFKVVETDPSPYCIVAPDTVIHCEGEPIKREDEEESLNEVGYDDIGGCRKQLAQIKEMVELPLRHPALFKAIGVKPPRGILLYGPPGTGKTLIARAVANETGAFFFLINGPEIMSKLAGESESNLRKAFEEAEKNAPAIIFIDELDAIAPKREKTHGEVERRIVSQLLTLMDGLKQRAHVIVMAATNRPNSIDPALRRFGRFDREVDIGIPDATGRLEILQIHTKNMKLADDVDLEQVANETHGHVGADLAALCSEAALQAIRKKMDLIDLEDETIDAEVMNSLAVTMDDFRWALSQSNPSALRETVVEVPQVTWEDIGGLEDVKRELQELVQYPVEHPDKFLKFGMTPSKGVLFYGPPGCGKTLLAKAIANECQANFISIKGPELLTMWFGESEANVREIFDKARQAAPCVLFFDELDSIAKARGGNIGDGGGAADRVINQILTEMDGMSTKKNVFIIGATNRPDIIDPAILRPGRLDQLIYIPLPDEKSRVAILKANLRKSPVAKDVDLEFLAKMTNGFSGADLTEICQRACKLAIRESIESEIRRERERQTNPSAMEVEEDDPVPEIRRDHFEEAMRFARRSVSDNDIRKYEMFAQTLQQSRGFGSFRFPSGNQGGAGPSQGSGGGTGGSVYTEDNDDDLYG
M18AAP inhibitor: PfM18AAP enzyme inhibition | recombinant PfM18AAP, H-Glu-NHMec fluorogenic cleavage | inhibition, % at 7.35 µM | 290,000 compounds, 1.2% hits;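 active = inhibition above the campaign mean inhibition over all tested compounds plus 3 SD, cut at about 28% in these data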;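 note: 0% = plate median of test compound wells and 100% = 2 mM ZnCl2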
NS3 helicase inh: blocks Hepatitis C virus NS3 helicase unwinding; NS3 helicase DNA unwinding, Cy5 molecular beacon fluorescence; inhibition, % at 10.9 µM; 290,000 compounds, 0.56% hits;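 active = inhibition above the mean of all tested compounds plus 3 SD, set per campaign, cut at about 35% in these data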;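 note: 0% = DMSO wells and 100% = thioflavine S control wells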
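Control set: DMSO versus 110 µM thioflavine S; Material: NS3 helicase fragment of HCV; Measured by: Cy5 fluorescence at 0 and 60 min, beacon hairpin quenching; Read-out basis: percent inhibition from t60/t0 fluorescence ratio; Times: reaction time 60 min, 25 °C; Repeats: single replicate; Compound dosing: single dose, 10.9 µM nominal final, DMSO 0.8% final.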
NS3 hel confirm: confirmation of Hepatitis C virus NS3 helicase inhibitors; shares compounds with NS3 helicase inh; NS3 helicase DNA unwinding, Cy5 molecular beacon fluorescence; inhibition, % at 10.9 µM; 1,600 compounds, 31% hits; AID 1943;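 active = inhibition above the mean of all tested compounds plus 3 SD, cutoff set per campaign, cut at about 36% in these data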
DNA FID counter: intercalator displacement, NS3 helicase counter-screen. shares compounds with NS3 helicase inh. DNA fluorescent intercalator displacement, fluorescence. inhibition, % at 7.9 µM. 1,600 compounds, 4% hits. AID 1945; in the data active = inhibition above about 37%;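 note: 0% = vehicle and 100% = reference compound; higher means more displacement of ethidium bromide from the DNA hairpin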
DNA FID DR: counter-screen for HCV NS3 helicase inhibitors: DNA intercalator displacement dose response; shares compounds with NS3 helicase inh; 120 tested, under 10 active; fluorescent intercalator displacement from DNA, fluorescence; IC50, µM; call rule not given here
* hit, by the source's call; i = inactive; . = no result shown.

SMILES	UPR XBP1 act	CHOP inhibitor	CHOP UPR activ	p97 ATPase inh	M18AAP inhibitor	NS3 helicase inh	NS3 hel confirm	DNA FID counter	others
COC(=O)c1ccc(N2NC(=O)/C(=C/c3cc(OC)c(O)c(OC)c3)C2=O)cc1	4.4	.	5.8	.	31.1*	61.3*	17.0	12.9
CCCOc1ccc(/C(O)=C2/C(=O)C(=O)N(c3ccccn3)C2c2ccc(OC)cc2)cc1C (configuration not stated)	-0.9	.	1.6	.	-5.4	68.6*	90.6*	-43.9	DNA FID DR=>79.4
Cc1c(Cl)cccc1NS(=O)(=O)c1ccc2c(c1)C1C=CCC1C(c1ccc(C(=O)O)cc1)N2 (configuration not stated)	-3.1	-8.6	-1.0	35.8*	6.2	39.3*	54.6*	42.6*
COc1ccc(OCC(O)CNC(=O)c2sccc2Cl)cc1 (configuration not stated)	2.3	4.1	1.3	1.2	-2.8	44.5*	-8.1	-0.1
COc1ccccc1N1CCN(/N=C/C=C\c2ccccc2[N+](=O)[O-])CC1	1.2	3.6	1.4	1.6	2.2	-11.5	.	.
Cc1ccc2c(COC(=O)c3n[nH]c4ccccc34)cc(=O)oc2c1	5.2	49.9	3.4	-5.1	3.8	-0.2	.	.
O=C(NC(=S)NNC(=O)c1ccccc1O)c1ccc([N+](=O)[O-])cc1	-2.9	.	-1.3	.	30.1*	36.2*	-12.5	16.9
Cc1ccc(S(=O)(=O)Nc2ccc(Br)cc2/C=N/n2cnnc2)cc1	0.5	56.5	0.0	-8.2	25.9	36.1*	37.9*	-7.8
COc1ccc(-c2nnn(CC(=O)N(Cc3ccco3)C(C(=O)NCC3CCCO3)c3ccco3)n2)cc1 (configuration not stated)	-2.6	-15.2	0.8	0.1	3.2	45.3*	-9.0	-32.3
O=C(COc1ccccc1F)Nc1ccc2c(c1)OCCO2	-4.7	.	0.4	.	0.3	8.3	.	.
Cc1ccc(C(=O)Nc2cccc(C(F)(F)F)c2)cc1Nc1cncnc1	0.4	.	0.8	.	8.5	2.7	.	.
CC(=O)c1ccccc1C(=O)N1CCCC(N2CCN(Cc3ccc4c(c3)OCO4)CC2)C1 (configuration not stated)	-0.4	.	1.5	.	3.1	4.4	.	.
COc1ccc(N=C2NC(=O)/C(=C\c3ccco3)S2)cc1	3.6	-13.0	2.8	0.8	9.2	41.2*	-4.6	-5.8
CCc1ccccc1NC(=O)c1ccc(OCc2c(C)noc2C)cc1	1.8	.	-2.1	.	.	.	.	.
CCCOc1ccc(-c2csc3nc[nH]c(=O)c23)cc1	1.0	.	2.4	.	2.6	2.7	.	.
O=[N+]([O-])c1ccc(Cl)c(NC(=S)N2CCCC2)c1	-0.6	.	1.5	.	-11.9	6.6	.	.
Cc1cccc(NC(=O)Nc2cccc(C)n2)n1	1.8	-23.2	3.2	-8.6	-6.8	39.2*	-8.4	0.7
CC(C)CSc1oc(-c2ccco2)nc1S(=O)(=O)c1ccccc1	-0.3	11.3	-0.7	-0.7	7.2	40.1*	-22.6	-27.1
O=C(CSCc1ccccc1)N=Nc1c(O)[nH]c2ccccc12	4.5	22.4	5.2	4.7	11.1	-18.7	.	.
CCOC(=O)c1c(N)sc2c1CCC(C)C2 (configuration not stated)	-3.0	26.2	-1.0	-5.6	8.6	42.8*	-15.0	-16.4
CCCCCCCCCCCCN1C/C(=C\C(=O)OCC)c2ccccc2S1(=O)=O	-2.2	.	-1.1	.	-3.5	79.5*	9.9	-21.9
Cc1cc(C)n(-c2ccc(C(=O)OCC(=O)c3ccc(Br)s3)cc2)n1	-0.2	8.9	0.2	3.0	-8.4	50.4*	-4.3	-5.2
CCCCNC(=O)COC(=O)c1c2c(nc3ccccc13)/C(=C/c1cccs1)CC2	.	46.9	.	4.1	2.4	37.9*	-11.7	-5.6
COc1ccc(CCN2C(=O)CC(Nc3ccc(N4CCOCC4)cc3)C2=O)cc1OC (configuration not stated)	-0.2	12.0	-0.1	2.7	14.8	45.8*	2.2	-17.7
Cc1cc(=O)n2c(c1C#N)SC1CCCCC12O (configuration not stated)	-2.9	63.4	-0.1	4.0	10.0	55.1*	-11.7	-0.1
SMILES	UPR XBP1 act	CHOP inhibitor	CHOP UPR activ	p97 ATPase inh	M18AAP inhibitor	NS3 helicase inh	NS3 hel confirm	DNA FID counter	others
Cc1ccc(C(=O)Nn2cnc3ccccc3c2=O)cc1C	0.1	.	0.6	.	-1.4	24.5	.	.
Clc1ccc(/C=N/Nc2ncnc3nc[nH]c23)cc1	1.6	28.1	6.2	-5.8	-0.1	-3.0	.	.
Cc1ccc(C)c(N2CCN(C(=O)c3ccc4nc(-c5ccco5)c(-c5ccco5)nc4c3)CC2)c1	-3.0	12.0	0.5	5.2	10.0	36.8*	76.2*	-20.3	DNA FID DR=>79.4
O=C(NC1CCCC1)c1ccc2nc(-c3ccco3)c(-c3ccco3)nc2c1	-1.5	-28.4	1.9	5.1	14.8	36.7*	115.4*	14.8	DNA FID DR=>79.4
Cc1ccc(C)c(NC(=O)c2cc(C)nc3ccccc23)c1	-6.9	.	1.5	.	-2.3	54.8*	-2.0	0.2
Cc1ccsc1/C=C/C1=Cc2c(sc(NC(=O)CSc3n[nH]c(N)n3)c2C#N)C(C)(C)C1	1.4	-26.8	1.2	7.5	27.2	15.6	.	.
Cc1cc(O)c(C(=O)/C=C/c2ccccc2Br)c(=O)o1	-3.0	.	0.8	.	9.0	47.9*	17.4	7.1
OCCN1CCN(CC(O)COc2ccc(C34CC5CC(CC(C5)C3)C4)cc2)CC1 (configuration not stated)	28.3	14.7	6.9	-11.3	3.3	-29.2	.	.
COc1ccc2cc(C(=O)NCc3ccco3)c(=Nc3ccc(C(=O)O)cc3)oc2c1	0.0	3.0	-2.0	3.8	-9.6	-8.1	.	.
O=C1CC(NCc2ccc3c(c2)OCO3)C(=O)N1CCc1ccccc1 (configuration not stated)	5.2	-17.1	-2.1	11.7	-23.8	54.1*	-12.6	-18.3
COc1ccc(NC(=O)CN(C)C(=O)c2ccc3[nH]c4c(c3c2)CC(C)CC4)cc1 (configuration not stated)	-2.9	.	0.2	.	.	.	.	.
O=C(COC(=O)C1=NN(c2ccccc2)C(=O)CC1)NCc1ccccc1Cl	-1.5	.	-0.9	.	.	.	.	.
CC(C)=NNc1nc(-c2ccccc2)cs1	6.3	16.7	3.1	-1.9	12.7	4.8	.	.
